The values that follow come from ChEMBL document CHEMBL1148560, “Synthesis and biological evaluation of novel C (7) modified chrysin analogues as antibacterial agents” (2006).

What all share (assay type): functional
One assay has as its system Klebsiella aerogenes. Nature of the assay: Antibacterial activity against gram negative Klebsiella aerogenes(MTCC 39). The method in brief: (§1)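 MIC determined by broth dilution per NCCL standards; test panel comprised Gram-positive Bacillus subtilis (MTCC 441), Bacillus sphaericus (MTCC 11), Staphylococcus aureus (MTCC 96) and Gram-negative Chromobacterium violaceum (MTCC 2656), Klebsiella aerogenes (MTCC 39), Pseudomonas aeruginosa (MTCC 741); highest concentration tested 200 μg/ml; penicillin and streptomycin run under identical conditions as reference agents.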

In assay [1] the test system is Chromobacterium violaceum. Nature of the assay: Antibacterial activity against gram negative Chromobacterium violaceum(MTCC 2656). The method in brief: as §1
The next assay concerns Bacillus subtilis. Kind of assay: Antibacterial activity against gram positive Bacillus subtilis MTCC 441. Put shortly: as §1
Assay [2] has as its system Lysinibacillus sphaericus. Nature of the assay: Antibacterial activity against gram positive Bacillus sphaericus (MTCC 11). The method in brief: (§2)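 MICs were determined by broth dilution following National Committee for Clinical Laboratory (NCCL) standards. The same conditions were used for penicillin and streptomycin as reference agents.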
For a further assay, the system named is Staphylococcus aureus. Nature of the assay: Antibacterial activity against gram positive Staphylococcus aureus(MTCC 96). Put shortly: as §1
The subject of the next assay is Pseudomonas aeruginosa. Nature of the assay: Antibacterial activity against gram negative Pseudomonas aeruginosa (MTCC 741). Put shortly:
as §2

≈ marks a conversion by molar mass, not a printed value.

Regarding `CN(C)CCCCOc1cc(O)c2c(=O)cc(-c3ccccc3)oc2c1`, the minimum inhibitory concentration (MIC) (commonly the smallest concentration in the dilution series that meets the test's criterion for growth inhibition) worked out at 25 µg/mL (≈ 70.7 µM) in the assay with Klebsiella aerogenes; 12.5 µg/mL (≈ 35.4 µM) in assay [1]; 6.25 µg/mL (≈ 17.7 µM) in the assay on Bacillus subtilis; 6.25 µg/mL (≈ 17.7 µM) in assay [2]; 25 µg/mL (≈ 70.7 µM) in the assay with Staphylococcus aureus.

With `O=c1cc(-c2ccccc2)oc2cc(OCCCN3CCCCC3)cc(O)c12`, the MIC turned out to be 25 µg/mL (≈ 65.9 µM) in the assay with Klebsiella aerogenes; 6.25 µg/mL (≈ 16.5 µM) in assay [1]; 25 µg/mL (≈ 65.9 µM) in the assay with Bacillus subtilis; 12.5 µg/mL (≈ 32.9 µM) in assay [2]; 12.5 µg/mL (≈ 32.9 µM) against Staphylococcus aureus.

Regarding `O=c1cc(-c2ccccc2)oc2cc(OCCCCN3CCOCC3)cc(O)c12`, the MIC against Klebsiella aerogenes came to 12.5 µg/mL (≈ 31.6 µM); in assay [1] it was 6.25 µg/mL (≈ 15.8 µM); against Bacillus subtilis, 6.25 µg/mL (≈ 15.8 µM); in assay [2] it was 6.25 µg/mL (≈ 15.8 µM); in the assay with Staphylococcus aureus, 12.5 µg/mL (≈ 31.6 µM).

`CN(C)CCCOc1cc(O)c2c(=O)cc(-c3ccccc3)oc2c1`: the MIC against Klebsiella aerogenes came to 25 µg/mL (≈ 73.7 µM); in assay [1], 12.5 µg/mL (≈ 36.8 µM); with Bacillus subtilis, 25 µg/mL (≈ 73.7 µM); in assay [2], 12.5 µg/mL (≈ 36.8 µM); against Staphylococcus aureus, 12.5 µg/mL (≈ 36.8 µM).

In the case of `CC1(C)S[C@@H]2[C@H](NC(=O)Cc3ccccc3)C(=O)N2[C@H]1C(=O)O` [PENICILLIN G], the MIC in the assay on Klebsiella aerogenes stood at 6.25 µg/mL (≈ 18.7 µM); in assay [1], 12.5 µg/mL (≈ 37.4 µM); against Bacillus subtilis, 1.56 µg/mL (≈ 4.67 µM); against Pseudomonas aeruginosa, 6.25 µg/mL (≈ 18.7 µM); in assay [2] it was 3.12 µg/mL (≈ 9.35 µM); in the assay on Staphylococcus aureus, 1.56 µg/mL (≈ 4.67 µM).

Consider `CN1CCN(CCCOc2cc(O)c3c(=O)cc(-c4ccccc4)oc3c2)CC1`, for which the minimal inhibitory concentration (MIC) was 25 µg/mL (≈ 63.4 µM) in the assay on Klebsiella aerogenes; 12.5 µg/mL (≈ 31.7 µM) in assay [1]; 12.5 µg/mL (≈ 31.7 µM) with Bacillus subtilis; 12.5 µg/mL (≈ 31.7 µM) in assay [2]; 25 µg/mL (≈ 63.4 µM) in the assay on Staphylococcus aureus.

For `CN(C)CCCCCCOc1cc(O)c2c(=O)cc(-c3ccccc3)oc2c1`, the MIC against Klebsiella aerogenes was determined as 25 µg/mL (≈ 65.5 µM); in assay [1] it was 25 µg/mL (≈ 65.5 µM); against Bacillus subtilis, 12.5 µg/mL (≈ 32.8 µM); in assay [2] it was 12.5 µg/mL (≈ 32.8 µM); in the assay on Staphylococcus aureus it was 25 µg/mL (≈ 65.5 µM).

In the case of `CN1CCN(CCCCCCOc2cc(O)c3c(=O)cc(-c4ccccc4)oc3c2)CC1`, the MIC in the assay with Klebsiella aerogenes amounted to 25 µg/mL (≈ 57.3 µM); in assay [1] it was 12.5 µg/mL (≈ 28.6 µM); against Bacillus subtilis, 25 µg/mL (≈ 57.3 µM); in assay [2], 25 µg/mL (≈ 57.3 µM); against Staphylococcus aureus it was 12.5 µg/mL (≈ 28.6 µM).

Regarding `CN1CCN(CCCCOc2cc(O)c3c(=O)cc(-c4ccccc4)oc3c2)CC1`, the MIC amounted to 12.5 µg/mL (≈ 30.6 µM) with Klebsiella aerogenes; 6.25 µg/mL (≈ 15.3 µM) in assay [1]; 25 µg/mL (≈ 61.2 µM) with Bacillus subtilis; 6.25 µg/mL (≈ 15.3 µM) in assay [2]; 12.5 µg/mL (≈ 30.6 µM) in the assay with Staphylococcus aureus.

Turning to `O=c1cc(-c2ccccc2)oc2cc(OCCCCCCN3CCCCC3)cc(O)c12`, the MIC came to 25 µg/mL (≈ 59.3 µM) against Klebsiella aerogenes; 25 µg/mL (≈ 59.3 µM) in assay [1]; 25 µg/mL (≈ 59.3 µM) in the assay on Bacillus subtilis; 12.5 µg/mL (≈ 29.7 µM) in assay [2]; 25 µg/mL (≈ 59.3 µM) in the assay on Staphylococcus aureus.

Regarding `O=c1cc(-c2ccccc2)oc2cc(OCCCCCCN3CCOCC3)cc(O)c12`, the MIC (with Klebsiella aerogenes; in assay [1]; in the assay with Bacillus subtilis; in assay [2]; in the assay on Staphylococcus aureus) was 25 µg/mL (≈ 59 µM) in each case.

In the case of `O=c1cc(-c2ccccc2)oc2cc(O)cc(O)c12` [CHRYSIN], the MIC was found to be 50 µg/mL (≈ 197 µM) in the assay with Klebsiella aerogenes; 25 µg/mL (≈ 98.3 µM) in assay [1]; 50 µg/mL (≈ 197 µM) in the assay on Bacillus subtilis; 25 µg/mL (≈ 98.3 µM) in assay [2]; 50 µg/mL (≈ 197 µM) in the assay with Staphylococcus aureus.

For `O=c1cc(-c2ccccc2)oc2cc(OCCCN3CCOCC3)cc(O)c12`, the MIC came out at 25 µg/mL (≈ 65.5 µM) with Klebsiella aerogenes; 12.5 µg/mL (≈ 32.8 µM) in assay [1]; 12.5 µg/mL (≈ 32.8 µM) against Bacillus subtilis; 12.5 µg/mL (≈ 32.8 µM) in assay [2]; 25 µg/mL (≈ 65.5 µM) against Staphylococcus aureus.

`O=c1cc(-c2ccccc2)oc2cc(OCCCCN3CCCCC3)cc(O)c12`: the MIC in the assay on Klebsiella aerogenes is 25 µg/mL (≈ 63.5 µM); in assay [1], 6.25 µg/mL (≈ 15.9 µM); in the assay on Bacillus subtilis it was 12.5 µg/mL (≈ 31.8 µM); in assay [2] it was 12.5 µg/mL (≈ 31.8 µM); in the assay with Staphylococcus aureus, 25 µg/mL (≈ 63.5 µM).

Consider `CN[C@@H]1[C@H](O[C@H]2[C@H](O[C@H]3[C@H](O)[C@@H](O)[C@H](N=C(N)N)[C@@H](O)[C@@H]3N=C(N)N)O[C@@H](C)[C@]2(O)C=O)O[C@@H](CO)[C@H](O)[C@H]1O` [STREPTOMYCIN], for which the MIC in the assay on Klebsiella aerogenes was found to be 1.56 µg/mL (≈ 2.69 µM); in assay [1], 3.12 µg/mL (≈ 5.37 µM); against Bacillus subtilis, 6.25 µg/mL (≈ 10.7 µM); against Pseudomonas aeruginosa, 1.56 µg/mL (≈ 2.69 µM); in assay [2], 12.5 µg/mL (≈ 21.5 µM); against Staphylococcus aureus, 6.25 µg/mL (≈ 10.7 µM).
